Test results taken from PubChem BioAssay AID504383 (The Scripps Research Institute Molecular Screening Center, 2011).
Among all 2,500 compounds or so, about 1,200 (48%) were called active.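 How the source made its calls: active means mean activation above the low control average plus 3 SD, as set in the primary screen (cut at about 12% in these data); inactive means the rest.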 The set was probably picked from earlier hits. The list shows a part of the results.

The molecules below were run against Troponin I, cardiac muscle (Homo sapiens) + Troponin T, cardiac muscle (Homo sapiens) + Troponin C, slow skeletal and cardiac muscles (Homo sapiens) (UniProt P19429+P45379+P63316) (assay: calcium sensitizers of cardiac thin filaments – biochemical, IANBD-TnC fluorescence, triplicate, confirmation (AID 504383;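 further: 0% = DMSO at 0.472 mM calcium and 100% = DMSO at 2.9 mM calcium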)). Conditions: IANBD-labeled cardiac RTF, Ca2+ sensitivity fluorescence; at 7.2 µM; hits give high values; scaled from EC20 to saturating calcium; tested at EC20 calcium, 0.472 mM.
Outline: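 Assay system: labelled regulated thin filaments / Timing: 15 min at 25 °C / Detection: fluorescence intensity of labelled filaments / Measure: fluorescence gain scaled between EC20 and EC100 calcium controls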

SMILES | activation
Cc1ccc(CNC(=O)CCS(=O)(=O)c2cc3c(cc2C)NC(=O)CO3)cc1 | 3.23% (inactive)
CCC1(c2ccccc2)NC(=O)N(CC(=O)Nc2ccc(OC)nc2)C1=O (stereo unspecified) | 11% (inactive)
CCN1CCc2c(sc(NC(=O)c3ccc(S(=O)(=O)N(C)c4ccccc4)cc3)c2C(=O)NC)C1 | 10.6% (inactive)
CN(C)c1ccc(/C=C2\NC(=S)N(Cc3ccccc3)C2=O)cc1 | 217% (active)
Oc1[nH]c2ccccc2c1N=Nc1ccccc1 | 26.4% (active)
C[C@H]1COc2c(N3CCN(C)CC3)c(F)cc3c(=O)c(C(=O)O)cn1c23 | 6.23% (inactive)
O=C(Nc1ccccc1)OC1CCC2CC1CCC2OC(=O)Nc1ccccc1 (stereo unspecified) | 7.87% (inactive)
O=C1S/C(=C\c2ccc(N3CCOCC3)o2)C(=O)N1Cc1c(F)cccc1Cl | 788% (active)
CC1=NN(c2ccc(C)c(C)c2)C(=O)/C1=C/c1ccc2c(c1)n(C)c(=O)n2C | 57.9% (active)
CN1CCc2c(sc3nc(SCC(N)=O)n(-c4ccccc4)c(=O)c23)C1 | 3.18% (inactive)
CN1CCS/C1=C/C=C1\SC(=S)N(CC(=O)O)C1=O | 122% (active)
N#C/C(=C(/O)COC(=O)c1ccccc1O)c1nc2ccccc2s1 | 5.53% (inactive)
CN(C)CCNC(=O)c1c(CSc2ccc(Cl)cc2)noc1C(=O)NCc1ccccc1 | 13.1% (active)
O=C(NCc1cccnc1)/C(=C\c1ccc(-c2ccc(Cl)c(Cl)c2)o1)S(=O)(=O)c1ccccc1 | 5.91% (inactive)
Cc1cccc2cc3c(N)c(C(=O)N4CCCc5ccccc54)sc3nc12 | 6.58% (inactive)
COC(=O)C[n+]1cccc2ccccc21 | 212% (active)
CCc1ccc(-n2c(O)c(C=NCCN(CC)CC)c(=O)[nH]c2=O)cc1 | 20.8% (active)
CCOC(=O)/C(=C\C=C1/Sc2cc(OCC)c(OCC)cc2N1CC)C(C)=O | 8.28% (inactive)
CCN1CCN(Cc2c(O)ccc3c2O/C(=C\c2ccccc2)C3=O)CC1 | 17.9% (active)
CC(=O)c1ccc2noc(-c3ccc(C)cc3)c2c1 | 6.52% (inactive)
O=C(CCc1ccc(S(=O)(=O)NCCc2ccccc2)cc1)N1CCN(Cc2ccc3c(c2)OCO3)CC1 | 1.31% (inactive)
Fc1ccc(CNC(=S)NCc2ccc(F)cc2)cc1 | 54.8% (active)
Cn1cccc1/C=C1\SC(=S)N(NC(=O)c2ccc(Cl)cc2)C1=O | 16.8% (active)
O=C(Nc1ccccc1-c1ccccc1)c1ccc(Cl)c([N+](=O)[O-])c1 | 48.5% (active)
COC(=O)N1CCN(S(=O)(=O)c2ccc(F)cc2)CC1 | 8.33% (inactive)
COC(=O)Cn1c(C)c(/C=C/c2cc[n+](C)cc2)c2ccccc21 | 12.8% (active)
